Data taken from PubChem BioAssay AID743257 (The Scripps Research Institute Molecular Screening Center, 2014).
Hit rate of the full screen: of about 2,900 compounds, about 1,900 (66%) were called active. So high a share suggests a set chosen from earlier hits. Not all results are given here. Unmarked numbers belong to inactive results.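 Rule for the calls: active = mean inhibition across replicates above the hit cutoff set in the primary screen (cut at about 8.5% in these data); inactive = the rest.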

Target: Disintegrin and metalloproteinase domain-containing protein 17 (Homo sapiens) (UniProt P78536)
Experiment: inhibition of human ADAM17 protease activity – biochemical, QFRET peptide cleavage, confirmation (AID 743257);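 note: 0% = DMSO wells and 100% = marimastat wells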
Conditions: recombinant ADAM17, EDANS/DABCYL QFRET peptide cleavage; at 6.95 µM; active compounds read high
Outline: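 Assay system – human ADAM17 enzyme, FRET peptide cleavage · Read-out – percent inhibition · Schedule – 30 min preincubation, 3 h reaction · Buffer or medium – 50 mM HEPES buffer, pH 7.5, with 0.01% Brij · Controls – DMSO wells and 1 µM marimastat wells as references · Measured by – fluorescence at ex 359 nm, em 460 nm · Dosing – 6.95 µM compound, single dose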

Chain of Disintegrin and metalloproteinase domain-containing protein 17 (Homo sapiens) (P78536 215-824 limits assumed): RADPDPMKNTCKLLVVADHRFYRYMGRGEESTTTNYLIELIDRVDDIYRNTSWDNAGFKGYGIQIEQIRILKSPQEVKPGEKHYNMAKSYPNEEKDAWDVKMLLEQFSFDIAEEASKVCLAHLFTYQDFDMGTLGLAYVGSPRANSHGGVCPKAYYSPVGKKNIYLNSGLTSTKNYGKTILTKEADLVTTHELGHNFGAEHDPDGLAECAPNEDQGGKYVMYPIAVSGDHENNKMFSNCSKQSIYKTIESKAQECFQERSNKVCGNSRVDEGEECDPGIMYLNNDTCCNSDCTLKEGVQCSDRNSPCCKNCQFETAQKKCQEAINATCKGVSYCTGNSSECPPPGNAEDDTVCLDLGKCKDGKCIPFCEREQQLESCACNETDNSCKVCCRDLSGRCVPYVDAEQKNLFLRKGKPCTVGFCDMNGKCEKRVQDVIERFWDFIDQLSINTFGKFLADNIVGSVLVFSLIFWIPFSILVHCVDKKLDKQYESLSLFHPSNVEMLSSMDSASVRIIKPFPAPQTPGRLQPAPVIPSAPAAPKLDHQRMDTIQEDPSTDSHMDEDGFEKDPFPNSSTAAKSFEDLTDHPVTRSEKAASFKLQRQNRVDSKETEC

Structure (SMILES) | inhibition
O=C(Nn1c(SCc2ccc([N+](=O)[O-])cc2)nc2ccccc2c1=O)c1ccc(F)cc1 | 16.4% (active)
COc1ccc(CC(N)c2csc(NC(=O)NC(c3ccccc3)c3ccccc3)n2)cc1 (configuration not stated) | 3.55%
C[C@@H]1CN([C@H](C)CO)C(=O)c2cc(-c3ccc(F)cc3)cnc2O[C@H]1CN(C)C(=O)c1ccc(F)cc1 | 8.52%
CCN1C(=O)C(CC(=O)Nc2cc(C)ccc2C)SC1=Nc1ccc(S(N)(=O)=O)cc1 (configuration not stated) | 7.07%
CCCCCC(=O)N1C[C@H](O)[C@@H](n2cc(COC(=O)c3ccccc3)nn2)C[C@@H]1c1ccc(C)cc1 | 13.5% (active)
Cn1nc(C(F)(F)F)c2cc(NC(=O)OCC(C)(C)C)sc21 | 10.8% (active)
N/C(Cc1ccc([N+](=O)[O-])cc1)=N\OC(=O)COc1ccc2ccccc2c1 | 6.36%
CC(C)(C)N1C(=O)[C@H]2[C@@H](c3ccc(Br)cc3)N3C(=O)N(c4cccc(Cl)c4)C(=O)[C@@]3(C)[C@H]2C1=O | 12.8% (active)
CCOc1ccccc1CNS(=O)(=O)c1cc(-c2cc(C)no2)ccc1C | 3.8%
Cc1ccc(OCc2nnc(SC/C=C/c3ccccc3)n2Cc2ccco2)cc1 | 12.5% (active)
Cc1onc(C(=O)NN)c1-c1csc(COc2ccccc2)n1 | 3.32%
COc1ccccc1C(=O)NCC(=O)OCC(=O)NNC(=O)c1ccc(Br)cc1 | 3.39%
CN(C)c1ccc(NC(=O)NC2CCCCN(Cc3ccc(Cl)cc3)C2=O)cc1 (configuration not stated) | 3.4%
O=C(Cc1ccc(Cl)c(Cl)c1)Nc1ccc(SC(F)F)cc1 | 25.1% (active)
CCOC(=O)c1c(Cc2ccc(Cl)cc2)c[nH]c1C | 9.85% (active)
CC1(C)C=Cc2c(ccc3c2OC[C@@H](c2ccc(O)cc2O)C3)O1 | 12.3% (active)
CC(=O)Nc1ccc(S(=O)(=O)Oc2ccc(Br)cc2C(=S)N2CCOCC2)cc1 | 9.82% (active)
COc1ccc(Cn2cc(CN3CCS(=O)(=O)N(Cc4ccc(-c5cccc(Cl)c5)cc4)C(C)C3=O)nn2)cc1 (configuration not stated) | 11.2% (active)
COC(=O)c1c(C)[nH]c(C(=O)/C=C/c2ccc(Cl)cc2)c1C | -5.64%
CCOc1ccc(N2C(=O)CC(N(CCc3ccc(OC)c(OC)c3)C(=S)Nc3ccccc3)C2=O)cc1 (configuration not stated) | 2.05%
O=C(Cc1ncc(C(F)(F)F)cc1Cl)Nc1cccc(Br)c1 | 5.32%

Structure (SMILES) | inhibition
Cc1ccc(-c2n[nH]c(=S)n2/N=C/c2cc3c(cc2[N+](=O)[O-])OCO3)cc1 | 4.12%
COc1cc(NC(=O)CCS(=O)(=O)c2ccc3c(c2)oc(=O)n3C)cc(OC)c1 | 6.47%
C=CC[C@H](CC(=O)N(CCO)Cc1ccccc1)C(=O)N[C@@H](COC(=O)[C@@H](CC=C)Cc1ccc(F)cc1)Cc1ccccc1 | 14.8% (active)
CC[C@@]12C(=O)N(c3ccccc3)C(=O)N1[C@H](c1ccc(Br)cc1)[C@@H]1C(=O)N(C(C)(C)C)C(=O)[C@@H]12 | 2.65%
COc1ccc(C(=O)Nc2ccc(C3(C#N)CCCC3)cc2)cc1OC | -0.86%
O=C(CSc1nc(Nc2ccccc2)nc(N2CCOCC2)n1)Nc1cc(Cl)ccc1O | 18.7% (active)
COc1ccc(S(=O)(=O)N2CCCCC2)cc1Br | 10.9% (active)
O=C(C[C@H]1C(=O)N(c2ccc(F)c(F)c2)C[C@@H]1Cc1ccccc1)Nc1ccccc1 | 14.1% (active)
COc1ccc(C(=O)C2CCCN(S(=O)(=O)c3cccc(C)c3)C2)c(C)c1 (configuration not stated) | 6.46%
C=CCC[C@@H](Cc1ccc(F)cc1)C(=O)OC[C@H](Cc1c[nH]c2ccccc12)NC(=O)[C@@H](CC=C)CC(=O)N(CCO)Cc1ccccc1 | 16.9% (active)
Cc1sc2nc(SCC(=O)c3ccc(O)c(O)c3)n(Cc3ccco3)c(=O)c2c1C | 12.6% (active)
Cn1c(=O)c2c(nc(N/N=C/c3cccs3)n2Cc2ccc(Br)cc2)n(C)c1=O | -12%
CC(C)N(C(=O)[C@H]1C[C@H](CC(=O)NC(C)(C)C)C(=O)N2CCc3c([nH]c4ccc(Cl)cc34)[C@]12C)C(C)C | 8.88% (active)
COc1cccc(NC(=O)C2C(c3ccccc3)C2(Cl)Cl)c1 (configuration not stated) | 19.5% (active)
FC(F)(F)Oc1ccccc1C(c1nnnn1C1CCCCC1)N1CCN(C/C=C/c2ccccc2)CC1 (configuration not stated) | 10.2% (active)
COc1ccc(CN(C)C(=O)CC(c2ccccc2)c2ccccc2)cc1 | 5.73%
CCOc1ccc(Nc2nc(Cc3nnc(SCC(=O)c4ccc(C)cc4)o3)cs2)cc1 | 8.23%
CCOc1ccc(OCC)c(-c2c(=O)n(OCc3ccc(Cl)cc3)c3ccccc3[n+]2[O-])c1 | 2.59%
Cc1cc(C)cc(NS(=O)(=O)c2ccc(Oc3ncc(C(F)(F)F)cc3Cl)cc2)c1 | 20.1% (active)
NS(=O)(=O)c1ccc(NC(=O)COC(=O)C2(c3ccc(F)cc3)CCCC2)cc1 | 14.4% (active)
Cc1ccc(C(=O)Nc2ccc(C)c(S(=O)(=O)N(C)C)c2)s1 | 10.8% (active)
